Columns and labels:
[1] = target: T1, Thiosulfate sulfurtransferase (Homo sapiens, UniProt Q16762); assay: Inhibition of refolded rhodanese (unknown origin) preincubated with Escherichia coli GroEL/GroES for 60 mins in absence of compound followed by compound addition by spectrometric analysis
T1 sequence (Q16762 whole entry): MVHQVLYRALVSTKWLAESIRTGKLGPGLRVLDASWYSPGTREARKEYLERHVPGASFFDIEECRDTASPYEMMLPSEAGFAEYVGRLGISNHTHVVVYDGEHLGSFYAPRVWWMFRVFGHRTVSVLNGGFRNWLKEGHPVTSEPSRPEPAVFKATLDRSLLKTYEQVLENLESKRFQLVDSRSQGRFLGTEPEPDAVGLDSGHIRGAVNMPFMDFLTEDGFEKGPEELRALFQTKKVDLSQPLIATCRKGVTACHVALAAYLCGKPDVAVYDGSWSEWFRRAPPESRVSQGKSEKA

Staphylococcus aureus [2] = assay: Antibacterial activity against Staphylococcus aureus ATCC 25923 after 6 to 8 hrs by bacterial proliferation assay; assay type: functional, organism-based
Klebsiella pneumoniae = assay: Antibacterial activity against Klebsiella pneumoniae ATCC 13883 after 6 to 8 hrs by bacterial proliferation assay; assay type: functional, organism-based
Method in brief: (§1)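 Bacterial growth inhibition in liquid culture. The highest concentration tested was 100 µM. The mean was back-calculated from the average log value. Values above the top concentration were set 0.1 log unit higher.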

Staphylococcus aureus [3] = assay: Antibacterial activity against methicillin-resistant Staphylococcus aureus ATCC BAA-44 after 6 to 8 hrs by bacterial proliferation assay; assay type: functional, organism-based; details: Staphylococcus aureus, ATCC BAA-44
HSP60/HSP10 = HSP60/HSP10 (Homo sapiens, UniProt P10809); assay: Inhibition of human N-terminal octa-His-tagged HSP60 expressed in Escherichia coli Rosetta(DE3) pLysS/human HSP10 expressed in Escherichia coli Rosetta(DE3) assessed as reduction in HSP60/HSP10-mediated denatured MDH refolding after 40 to 60 mins by spectrometric analysis
Method in brief: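 Human HSP60/10 refolding of denatured MDH, run the same way as the GroEL/ES-dMDH assay. A binary complex of chaperonin and denatured MDH is formed, and refolding is started with ATP and HSP10. MDH activity is the read-out. DMSO is the negative control. IC50 values from replicate curves are log-averaged after ROUT outlier screening.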

Acinetobacter baumannii = assay: Antibacterial activity against Acinetobacter baumannii ATCC 19606 after 24 hrs by bacterial proliferation assay; assay type: functional, organism-based; details: ATCC 19606 = CIP 70.34 = JCM 6841, 24 h; method in brief: as §1
Enterococcus faecium = assay: Antibacterial activity against Enterococcus faecium ATCC 19434 after 24 hrs by bacterial proliferation assay; assay type: functional, organism-based; details: ATCC 19434, 24 h
E. coli GroEL/ES [4] = target: T2, E. coli GroEL/ES (Escherichia coli, UniProt P0A6F5); assay: Inhibition of Escherichia coli GroEL expressed in Escherichia coli DH5alpha/Escherichia coli GroES expressed in Escherichia coli BL21 (DE3) assessed as reduction in GroEL/GroES-mediated denatured MDH refolding after 20 to 40 mins by spectrometric analysis
Method in brief: (§2)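 Uses E. coli GroEL/ES with a denatured MDH or rhodanese reporter. GroEL first forms a binary complex with the denatured reporter. Refolding is started by adding ATP and GroES, then reporter enzyme activity is read. DMSO is the negative control. IC50 values from replicate curves are log-averaged after ROUT outlier screening.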

E. coli GroEL/ES [5] = target: T2, E. coli GroEL/ES; assay: Inhibition of Escherichia coli GroEL expressed in Escherichia coli DH5alpha/Escherichia coli GroES expressed in Escherichia coli BL21 (DE3) assessed as reduction in GroEL/GroES-mediated denatured rhodanese refolding after 45 mins by spectrometric analysis; method in brief: as §2
[6] = Cytotoxicity against human THLE3 cells assessed as reduction in cell viability after 48 hrs by Alamar Blue reporter assay; details: 48 h
Pseudomonas aeruginosa = assay: Antibacterial activity against Pseudomonas aeruginosa ATCC 10145 after 24 hrs by bacterial proliferation assay; assay type: functional, organism-based; details: ATCC 10145, 24 h; method in brief: as §1
[7] = Inhibition of refolded MDH (unknown origin) preincubated with Escherichia coli GroEL/GroES for 45 mins in absence of compound followed by compound addition and measured for 20 to 35 mins by spectrometric analysis
Enterobacter cloacae = assay: Antibacterial activity against Enterobacter cloacae subsp. cloacae ATCC 13047 after 24 hrs by bacterial proliferation assay; assay type: functional, organism-based; details: subsp. cloacae ATCC 13047, 24 h; method in brief: as §1
HEK293 = assay: Cytotoxicity against HEK293 cells assessed as reduction in cell viability after 48 hrs by Alamar Blue reporter assay; details: human, hek293, 48 h

T2 sequence (P0A6F5 whole entry, looked up): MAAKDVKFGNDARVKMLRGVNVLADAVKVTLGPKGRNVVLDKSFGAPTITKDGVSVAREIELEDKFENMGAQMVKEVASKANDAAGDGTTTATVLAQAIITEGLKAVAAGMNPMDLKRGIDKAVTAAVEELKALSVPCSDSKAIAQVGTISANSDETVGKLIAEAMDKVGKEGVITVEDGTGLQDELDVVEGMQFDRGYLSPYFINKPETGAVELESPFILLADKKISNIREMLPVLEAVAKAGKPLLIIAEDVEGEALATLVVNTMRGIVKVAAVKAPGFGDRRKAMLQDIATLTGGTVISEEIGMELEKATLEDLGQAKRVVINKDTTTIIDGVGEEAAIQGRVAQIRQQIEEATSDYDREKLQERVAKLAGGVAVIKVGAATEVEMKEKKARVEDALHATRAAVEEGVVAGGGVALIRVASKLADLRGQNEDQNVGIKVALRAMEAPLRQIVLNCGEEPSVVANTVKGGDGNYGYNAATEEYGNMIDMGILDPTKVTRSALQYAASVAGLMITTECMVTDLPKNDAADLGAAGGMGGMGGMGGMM
HSP60/HSP10, sequence (P10809 whole entry): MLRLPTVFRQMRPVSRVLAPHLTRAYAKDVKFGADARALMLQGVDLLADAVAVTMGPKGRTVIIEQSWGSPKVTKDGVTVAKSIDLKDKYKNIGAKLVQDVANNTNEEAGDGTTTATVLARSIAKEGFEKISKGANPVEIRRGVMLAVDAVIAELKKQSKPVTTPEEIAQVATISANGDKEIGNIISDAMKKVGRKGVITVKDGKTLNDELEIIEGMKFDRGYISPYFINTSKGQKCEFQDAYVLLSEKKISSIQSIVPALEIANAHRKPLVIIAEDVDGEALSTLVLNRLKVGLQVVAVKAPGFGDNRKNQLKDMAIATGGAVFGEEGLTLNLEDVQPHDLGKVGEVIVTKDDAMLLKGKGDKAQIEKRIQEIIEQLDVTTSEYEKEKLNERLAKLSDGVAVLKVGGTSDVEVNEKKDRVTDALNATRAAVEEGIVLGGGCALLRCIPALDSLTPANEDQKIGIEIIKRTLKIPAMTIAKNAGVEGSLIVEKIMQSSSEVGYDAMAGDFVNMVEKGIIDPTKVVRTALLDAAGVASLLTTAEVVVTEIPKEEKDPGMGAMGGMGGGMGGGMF
HSP60/HSP10, sequence (P61604 whole entry, further chain): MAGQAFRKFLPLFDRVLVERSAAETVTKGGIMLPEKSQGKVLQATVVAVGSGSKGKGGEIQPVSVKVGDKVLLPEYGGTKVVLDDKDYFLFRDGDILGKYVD

O=C(Nc1ccc(Sc2nc3ccccc3s2)c(Cl)c1)c1ccccc1O
IC50 [1]: > 100 µM | EC50 (Staphylococcus aureus [2]): 0.31 µM | EC50 (Klebsiella pneumoniae): > 100 µM | EC50 (Staphylococcus aureus [3]): 0.45 µM | IC50 (HSP60/HSP10): > 100 µM | EC50 (Acinetobacter baumannii): > 100 µM | EC50 (Enterococcus faecium): 64 µM | IC50 (E. coli GroEL/ES [4]): 42 µM | IC50 (E. coli GroEL/ES [5]): 63 µM | CC50 [6]: 34 µM | EC50 (Pseudomonas aeruginosa): > 100 µM | IC50 [7]: > 63 µM | EC50 (Enterobacter cloacae): > 100 µM

COc1c(Br)cc(Br)cc1C(=O)Nc1ccc(Sc2nc3ccccc3s2)c(Cl)c1
CC50 (HEK293): > 100 µM | IC50 [1]: > 100 µM | EC50 (Staphylococcus aureus [2]): > 100 µM | EC50 (Klebsiella pneumoniae): > 100 µM | EC50 (Staphylococcus aureus [3]): > 100 µM | IC50 (HSP60/HSP10): > 100 µM | EC50 (Acinetobacter baumannii): > 100 µM | EC50 (Enterococcus faecium): > 100 µM | IC50 (E. coli GroEL/ES [4]): > 100 µM | IC50 (E. coli GroEL/ES [5]): > 100 µM | CC50 [6]: > 100 µM | EC50 (Pseudomonas aeruginosa): > 100 µM | IC50 [7]: > 63 µM | EC50 (Enterobacter cloacae): > 100 µM

Cc1cc(C(C#N)c2ccc(Cl)cc2)c(Cl)cc1NC(=O)c1cc(I)cc(I)c1O (centres undefined) [CLOSANTEL]
CC50 (HEK293): 75 µM | IC50 [1]: > 100 µM | EC50 (Staphylococcus aureus [2]): 0.47 µM | EC50 (Klebsiella pneumoniae): > 100 µM | EC50 (Staphylococcus aureus [3]): 0.47 µM | IC50 (HSP60/HSP10): 2.5 µM | EC50 (Acinetobacter baumannii): > 100 µM | EC50 (Enterococcus faecium): 1.2 µM | IC50 (E. coli GroEL/ES [4]): 2.2 µM | IC50 (E. coli GroEL/ES [5]): 1.5 µM | CC50 [6]: 52 µM | EC50 (Pseudomonas aeruginosa): > 100 µM | IC50 [7]: 6.1 µM | EC50 (Enterobacter cloacae): > 100 µM

O=C(Nc1ccccc1)c1ccccc1O [SALICYLANILIDE]
CC50 (HEK293): > 100 µM | IC50 [1]: > 100 µM | EC50 (Staphylococcus aureus [2]): 28 µM | EC50 (Klebsiella pneumoniae): > 100 µM | EC50 (Staphylococcus aureus [3]): 51 µM | IC50 (HSP60/HSP10): > 100 µM | EC50 (Acinetobacter baumannii): > 100 µM | EC50 (Enterococcus faecium): > 100 µM | IC50 (E. coli GroEL/ES [4]): > 100 µM | IC50 (E. coli GroEL/ES [5]): > 100 µM | CC50 [6]: 68 µM | EC50 (Pseudomonas aeruginosa): > 100 µM | IC50 [7]: > 63 µM | EC50 (Enterobacter cloacae): > 100 µM

COc1c(Br)cccc1C(=O)Nc1cccc(Cl)c1
CC50 (HEK293): > 100 µM | IC50 [1]: > 100 µM | EC50 (Staphylococcus aureus [2]): > 100 µM | EC50 (Klebsiella pneumoniae): > 100 µM | EC50 (Staphylococcus aureus [3]): > 100 µM | IC50 (HSP60/HSP10): > 100 µM | EC50 (Acinetobacter baumannii): > 100 µM | EC50 (Enterococcus faecium): > 100 µM | IC50 (E. coli GroEL/ES [4]): > 100 µM | IC50 (E. coli GroEL/ES [5]): > 100 µM | CC50 [6]: > 100 µM | EC50 (Pseudomonas aeruginosa): > 100 µM | IC50 [7]: > 63 µM | EC50 (Enterobacter cloacae): > 100 µM

O=C(Nc1ccc(Sc2nc3ccccc3s2)c(Cl)c1)c1ccccc1
CC50 (HEK293): 90 µM | IC50 [1]: > 100 µM | EC50 (Staphylococcus aureus [2]): 43 µM | EC50 (Klebsiella pneumoniae): > 100 µM | EC50 (Staphylococcus aureus [3]): > 100 µM | IC50 (HSP60/HSP10): > 100 µM | EC50 (Acinetobacter baumannii): > 100 µM | EC50 (Enterococcus faecium): > 100 µM | IC50 (E. coli GroEL/ES [4]): > 100 µM | IC50 (E. coli GroEL/ES [5]): > 100 µM | CC50 [6]: 82 µM | EC50 (Pseudomonas aeruginosa): > 100 µM | IC50 [7]: > 63 µM | EC50 (Enterobacter cloacae): > 100 µM

O=C(Nc1cccc(Cl)c1)c1cc(Br)cc(Br)c1
CC50 (HEK293): 53 µM | IC50 [1]: > 100 µM | EC50 (Staphylococcus aureus [2]): 14 µM | EC50 (Klebsiella pneumoniae): > 100 µM | EC50 (Staphylococcus aureus [3]): 12 µM | IC50 (HSP60/HSP10): > 100 µM | EC50 (Acinetobacter baumannii): > 100 µM | EC50 (Enterococcus faecium): > 100 µM | IC50 (E. coli GroEL/ES [4]): > 100 µM | IC50 (E. coli GroEL/ES [5]): > 100 µM | CC50 [6]: 45 µM | EC50 (Pseudomonas aeruginosa): > 100 µM | IC50 [7]: > 63 µM | EC50 (Enterobacter cloacae): > 100 µM

COc1ccccc1C(=O)Nc1ccc(Sc2nc3ccccc3s2)c(Cl)c1
CC50 (HEK293): > 100 µM | IC50 [1]: > 100 µM | EC50 (Staphylococcus aureus [2]): > 100 µM | EC50 (Klebsiella pneumoniae): > 100 µM | EC50 (Staphylococcus aureus [3]): > 100 µM | IC50 (HSP60/HSP10): > 100 µM | EC50 (Acinetobacter baumannii): > 100 µM | EC50 (Enterococcus faecium): > 100 µM | IC50 (E. coli GroEL/ES [4]): > 100 µM | IC50 (E. coli GroEL/ES [5]): > 100 µM | CC50 [6]: > 100 µM | EC50 (Pseudomonas aeruginosa): > 100 µM | IC50 [7]: > 63 µM | EC50 (Enterobacter cloacae): > 100 µM

O=C(Nc1ccccc1)c1cccc(Br)c1
CC50 (HEK293): > 100 µM | IC50 [1]: > 100 µM | EC50 (Staphylococcus aureus [2]): > 100 µM | EC50 (Klebsiella pneumoniae): > 100 µM | EC50 (Staphylococcus aureus [3]): > 100 µM | IC50 (HSP60/HSP10): > 100 µM | EC50 (Acinetobacter baumannii): > 100 µM | EC50 (Enterococcus faecium): > 100 µM | IC50 (E. coli GroEL/ES [4]): > 100 µM | IC50 (E. coli GroEL/ES [5]): > 100 µM | CC50 [6]: > 100 µM | EC50 (Pseudomonas aeruginosa): > 100 µM | IC50 [7]: > 63 µM | EC50 (Enterobacter cloacae): > 100 µM

CO[C@H]1/C=C/O[C@@]2(C)Oc3c(C)c(O)c4c(O)c(c(/C=N/N5CCN(C)CC5)c(O)c4c3C2=O)NC(=O)/C(C)=C\C=C\[C@H](C)[C@H](O)[C@@H](C)[C@@H](O)[C@@H](C)[C@H](OC(C)=O)[C@@H]1C [RIFAMPIN]
IC50 [1]: > 100 µM | EC50 (Staphylococcus aureus [2]): < 0.05 µM | EC50 (Klebsiella pneumoniae): 11 µM | EC50 (Staphylococcus aureus [3]): 0.23 µM | IC50 (HSP60/HSP10): > 100 µM | EC50 (Acinetobacter baumannii): 1.3 µM | EC50 (Enterococcus faecium): 0.13 µM | IC50 (E. coli GroEL/ES [4]): > 100 µM | IC50 (E. coli GroEL/ES [5]): > 100 µM | EC50 (Pseudomonas aeruginosa): 7.8 µM | IC50 [7]: > 63 µM | EC50 (Enterobacter cloacae): 8.8 µM

COc1ccccc1C(=O)Nc1cccc(Cl)c1
CC50 (HEK293): > 100 µM | IC50 [1]: > 100 µM | EC50 (Staphylococcus aureus [2]): > 100 µM | EC50 (Klebsiella pneumoniae): > 100 µM | EC50 (Staphylococcus aureus [3]): > 100 µM | IC50 (HSP60/HSP10): > 100 µM | EC50 (Acinetobacter baumannii): > 100 µM | EC50 (Enterococcus faecium): > 100 µM | IC50 (E. coli GroEL/ES [4]): > 100 µM | IC50 (E. coli GroEL/ES [5]): > 100 µM | CC50 [6]: > 100 µM | EC50 (Pseudomonas aeruginosa): > 100 µM | IC50 [7]: > 63 µM | EC50 (Enterobacter cloacae): > 100 µM

O=C(Nc1ccc(Sc2nc3ccccc3s2)cc1)c1cccc(Br)c1O
CC50 (HEK293): 71 µM | IC50 [1]: > 100 µM | EC50 (Staphylococcus aureus [2]): 0.76 µM | EC50 (Klebsiella pneumoniae): > 100 µM | EC50 (Staphylococcus aureus [3]): 1.1 µM | EC50 (Acinetobacter baumannii): 12 µM | EC50 (Enterococcus faecium): 11 µM | IC50 (E. coli GroEL/ES [4]): 33 µM | IC50 (E. coli GroEL/ES [5]): 14 µM | CC50 [6]: 36 µM | EC50 (Pseudomonas aeruginosa): > 100 µM | IC50 [7]: > 63 µM | EC50 (Enterobacter cloacae): > 100 µM

— ChEMBL document CHEMBL4266041, “Hydroxybiphenylamide GroEL/ES Inhibitors Are Potent Antibacterials against Planktonic and Biofilm Forms of Staphylococcus aureus” (J Med Chem, 2018)
